An excerpt weighted towards active compounds, which were near 4.4% of everything screened.
m5-HT2A agonist = activates the mouse 5-HT2A serotonin receptor; activation, % at 7.6 µM; 360,000 compounds, 0.66% hits; P35363; CHO-K1 mHTR2A beta-arrestin complementation, luminescence; percent of 30 µM serotonin response;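 active = activation above a run cutoff, the mean activation of all tested compounds plus 3 SD, cut at about 14% in these data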;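 also: 0% = plate median of compound wells and 100% = 30 µM serotonin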
AI-2 QS mod = modulators of Vibrio harveyi AI-2 quorum sensing system; AID 2094; activity change, % at 7.5 µM; 300,000 compounds, 0.4% hits; Vibrio harveyi JMH597 AI-2 luminescence/OD600 ratio, 9 h; active compounds read low; strain lacks LuxN and CqsS sensors; 0 = neutral-control median; in the data active = activity change below about -75%, passing the limit was not always enough;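 also: luminescence divided by OD600 gain over 9 h not by final OD600 alone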
bovine MsrA act = activates bovine MsrA enzyme | purified bovine MsrA, absorbance read-out | activation, % at 10.6 µM | 360,000 compounds, 0.3% hits; in the data active = activation above about 7.5%;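 also: 0% = vehicle and 100% = reference activator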
MsrA inh = inhibits bovine methionine sulfoxide reductase A; purified bovine MsrA, absorbance read-out; inhibition, % at 15.5 µM; 360,000 compounds, 0.75% hits; AID 651718; in the data active = inhibition above about 4.5%;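 also: 0% = vehicle wells with enzyme and 100% = reference inhibitor wells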
AHR activator = activates the human aryl hydrocarbon receptor | P35869 | AHR-responsive luciferase reporter cells, luminescence | activation, % at 5 µM | 320,000 compounds, 2.5% hits | AID 2796; in the data active = activation above about 47%;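 also: 0% = vehicle wells and 100% = reference agonist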
Target sequence (P35869 whole entry, looked up): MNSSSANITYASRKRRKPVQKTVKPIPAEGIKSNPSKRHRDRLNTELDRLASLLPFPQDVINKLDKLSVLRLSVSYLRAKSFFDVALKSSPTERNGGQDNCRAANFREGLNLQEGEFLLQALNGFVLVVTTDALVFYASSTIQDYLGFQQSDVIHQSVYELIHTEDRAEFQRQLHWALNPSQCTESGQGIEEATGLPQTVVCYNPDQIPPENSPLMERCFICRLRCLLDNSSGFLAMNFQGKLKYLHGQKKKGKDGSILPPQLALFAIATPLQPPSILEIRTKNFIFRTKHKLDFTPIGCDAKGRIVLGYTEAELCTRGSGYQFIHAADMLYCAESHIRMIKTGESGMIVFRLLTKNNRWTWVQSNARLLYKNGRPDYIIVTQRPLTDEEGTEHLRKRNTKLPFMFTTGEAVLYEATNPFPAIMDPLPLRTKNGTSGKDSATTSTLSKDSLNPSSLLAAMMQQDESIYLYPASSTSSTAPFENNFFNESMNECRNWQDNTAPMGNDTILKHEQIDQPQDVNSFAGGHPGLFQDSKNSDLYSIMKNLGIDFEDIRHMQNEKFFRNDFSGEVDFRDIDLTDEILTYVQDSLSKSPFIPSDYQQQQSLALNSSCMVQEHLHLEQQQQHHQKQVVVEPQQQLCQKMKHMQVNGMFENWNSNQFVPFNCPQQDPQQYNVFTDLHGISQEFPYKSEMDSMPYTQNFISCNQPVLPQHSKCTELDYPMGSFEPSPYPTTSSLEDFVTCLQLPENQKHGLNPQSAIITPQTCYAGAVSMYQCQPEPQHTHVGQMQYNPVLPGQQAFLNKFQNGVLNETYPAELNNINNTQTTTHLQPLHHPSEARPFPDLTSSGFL
TbMetRS inhib = blocks T. brucei methionyl-tRNA synthetase activity; purified T. brucei MetRS, ATP depletion, Kinase-Glo luminescence; 360,000 compounds, 0.4% hits; inhibition, % at 11.9 µM; AID 624268;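 active = inhibition above a per-plate cutoff of the control wells' mean inhibition plus 3 SD, cut at about 5.5% in these data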;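 also: 0% = DMSO wells median and 100% = median of wells with control inhibitor compound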
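Material: parasite MetRS enzyme / Replication: singlicate, one well per compound / Signal: luminescence of leftover ATP / Schedule: 2 h aminoacylation at 25 °C after 15 min preincubation / Medium: HEPES-MgCl2-KCl buffer plus DTT, spermine, BSA, pyrophosphatase / Doses: 11.9 µM single point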
Numbers without * were called inactive; nt = no result shown.

SMILES | m5-HT2A agonist | AI-2 QS mod | bovine MsrA act | MsrA inh | AHR activator | TbMetRS inhib
C=CCNc1nc(N)c(C(=C(C#N)C#N)c2ccc(Br)cc2)s1 | -4 | 18 | -6 | -1 | 57* | 0
Cn1nc(-c2ccc(Cl)cc2)c2cc(C(=O)NCCCN3CCCC3)sc21 | -1 | 21 | -7 | -1 | 54* | -1
N#CC(C#N)=C/C=C(\Nc1ccc(Cl)cc1)c1ccc(Cl)cc1 | 0 | 4 | 2 | 1 | 120* | 0
CCN(CC)c1cc2c(c3c1ccn3C)C1CCC2C1 (centres undefined) | -2 | nt | -4 | 1 | nt | -1
COc1ccc(CNC(=O)C2(C)Cc3c(-c4ccc(N(C)C)cc4)ccnc3O2)cc1OC (centres undefined) | -5 | nt | -4 | 0 | nt | 0
COc1ccccc1N1CCN(c2ncnc3c2oc2ccccc23)CC1 | 0 | 26 | 3 | 0 | 9 | 0
Cc1nc(SCC(=O)O)c(C#N)c(-c2ccco2)c1C(=O)N(C)C | -5 | 31 | -4 | 0 | 4 | 0
Cc1cc(NC(=O)C2CC2)n(-c2nc3ccccc3s2)n1 | 6 | -9 | -5 | 0 | 35 | -1
CCCCN(C)Cc1cc(=O)oc2ccc3ccccc3c12 | 9 | 4 | 0 | -1 | 46 | 1
O=C(NCCN1CCC(n2c(=O)[nH]c3ccccc32)CC1)c1cc(F)cc(F)c1 | 9 | nt | -1 | 0 | nt | -1
COc1ccccc1/C=C/c1ccc2cccc(O)c2n1 | -9 | 15 | -1 | 2 | 75* | 0
O=c1n2c(c(O)n1C1CCCCC1)C(c1ccccc1)=Nc1ccccc1C2 | 3 | nt | -3 | 1 | nt | 0
COc1cc(C2N(c3ccc(Cl)cc3)C(=O)C3CCCN32)cc(OC)c1OC (centres undefined) | 5 | 20 | 2 | 0 | 3 | 0
O=C(COC(=O)c1ccccc1OC(F)F)Nc1ccc2[nH]c(=O)[nH]c2c1 | -1 | -25 | -10 | 0 | 1 | -1
O=[N+]([O-])c1ccccc1/C=C/C=N/n1c(-c2ccc(Cl)cc2)n[nH]c1=S | 2 | 32 | -2 | -1 | 60* | 0
COCCNC(=S)N/N=C(\C)c1ccc(OC)cc1 | -2 | 21 | -3 | 2 | 54* | 0
CC(C)c1ccccc1NC(=O)C1CCCN(C(=O)c2ccc(Cl)cc2)C1 (centres undefined) | 6 | nt | -1 | 1 | nt | 0
O=C(Cc1coc2ccc3ccccc3c12)Nc1nnc(C2CC2)s1 | 12 | 13 | -2 | -1 | 69* | -2
CCOC(=O)C/C(=N\Nc1ncnc2ccccc12)c1ccccc1 | 11 | 11 | -5 | 2 | 69* | 0
COc1cc(/C=C/C(=O)OCC(=O)N2CCN(S(=O)(=O)c3ccc(C)cc3C)CC2)cc(Cl)c1OC | 1 | nt | 1 | -1 | nt | 0
COc1ccc(C(=O)Nc2cccc([N+](=O)[O-])c2)cc1Br | -2 | 13 | -4 | 2 | -15 | -1
O=C(Nc1ccc2c(c1)C(=O)OC2)c1ccccc1Cl | -2 | 9 | 0 | 0 | 30 | -1
O=C(NCc1ccccc1)C1=C[C@@H](c2ccc(Br)cc2)C[C@@H](OCc2ccc(CO)cc2)O1 | -7 | 15 | -4 | 0 | 3 | 0
O=C(c1ccccc1)N1CCN(C(=O)c2ccccc2)c2ccccc21 | 2 | nt | -10 | 0 | nt | 0
O=C1c2ccccc2-c2nc3ncnn3c(-c3ccccc3Cl)c21 | 0 | 15 | -4 | 0 | 56* | 0
SMILES | m5-HT2A agonist | AI-2 QS mod | bovine MsrA act | MsrA inh | AHR activator | TbMetRS inhib
C=CCNC(=O)c1c[nH]c2ccc(S(=O)(=O)N(C)c3ccc(OCC)cc3)cc2c1=O | -4 | 0 | -8 | -1 | 17 | -2
Cc1cccnc1NC(=O)C(C)N1C(=O)c2ccccc2C1=O (centres undefined) | -2 | 16 | -2 | 0 | 66* | 0
CCOc1ccccc1Nc1nc(-c2sc(NC(=O)c3cccc(Cl)c3)nc2C)cs1 | 3 | 6 | -3 | 0 | 64* | 0
O=C(Cn1cncn1)N/N=C/c1cc([N+](=O)[O-])ccc1O | -19 | 25 | -1 | 4 | 2 | 0
Nc1cc(=O)[nH]c(SCC(=O)Nc2ccc(Cl)c(Cl)c2)n1 | 0 | -4 | -1 | -1 | 0 | 2
COc1cccc(OCc2nn3c(=O)c(-c4ccccc4)nnc3s2)c1 | -1 | 9 | -3 | 1 | nt | -1
CCOC(=O)N1CCN(Cc2cc(Cl)c3cccnc3c2O)CC1 | nt | -78* | nt | 3 | 17 | nt
CC(=O)N1N=C(c2ccc(C)cc2)CC1c1ccco1 (centres undefined) | -2 | 15 | -1 | 0 | 7 | 0
Cc1ccn(CC(=O)N/N=C/c2cc([N+](=O)[O-])ccc2O)n1 | -15 | -169* | -12 | 2 | 17 | -1
CCNc1nc(Cl)nc(-c2cn(-c3ccccc3)c3ccccc23)n1 | 4 | 21 | -10 | 0 | 62* | -2
CCC[C@@H]1C[C@@H](C(=O)NC(C(C)Cl)[C@H]2O[C@H](SC)[C@H](O)[C@@H](O)[C@H]2O)N(C)C1 (some centres undefined) | 40* | -43 | -1 | -1 | -3 | -1
COc1cc(C(=O)N/C(=C\c2cn(C)c3ccccc23)C(=O)NCCCO)cc(OC)c1OC | 1 | 13 | -10 | 4.7* | 5 | -1
Cc1ccc2c(c1)N(CC(=O)Nc1ccccc1F)C(=O)C(C)O2 (centres undefined) | -2 | nt | 0 | -2 | nt | 0
CCn1ncc(Br)c1C(=O)Nc1ccccc1C(=O)OC | 2 | 18 | -10 | 0 | 0 | -1
C[C@H]1CN([C@@H](C)CO)C(=O)c2cc(-c3ccccc3F)cnc2O[C@@H]1CN(C)C(=O)NC1CCCCC1 | -3 | nt | -2 | -2 | nt | 0
CCOc1ccc(C(=O)c2ccc(OCC)c(N)c2)cc1N | -5 | 21 | -12 | 2 | 60* | -1
COCCNC(=O)C1(C)CCCN(Cc2c(C)nn(-c3ccccc3)c2C)C1 (centres undefined) | 3 | nt | -7 | 0 | nt | 0
C[C@H]1C=C(C(=O)NCc2nc3ccccc3[nH]2)O[C@@H](OCc2ccc(CO)cc2)C1 | 0 | 9 | -5 | -1 | 9 | 24*
NC(=S)N/N=C\c1c(OCc2ccccc2Cl)ccc2ccccc12 | 0 | 10 | -13 | 4 | 70* | -1
COc1ccc(-c2cc(C#N)nc(Cl)n2)cc1 | 0 | 1 | 1 | 5.1* | 4 | 0
O=C(Nc1ccccc1)n1ccc(-c2ccc(-n3ccnc3)cc2)n1 | nt | 15 | nt | 0 | 83* | nt
Cc1cc2cc(C(c3nnnn3CC3CCCO3)N3CCCc4ccccc43)c(=O)[nH]c2cc1C (centres undefined) | 6 | 9 | -2 | 4.6* | nt | 0
c1cncc(Nc2nc(-c3cccs3)cs2)c1 | -1 | 0 | -3 | nt | 58* | 0
